From ChEMBL document CHEMBL1177857, “Functionalized aurones as inducers of NAD(P)H:quinone oxidoreductase 1 that activate AhR/XRE and Nrf2/ARE signaling pathways: synthesis, evaluation and SAR” (Eur J Med Chem, 2010)
Calls of active or inactive are those of the source. The calls are words filed in the database; no cut-off is given here. Peptide text beside a SMILES is read from it. * marks the point of attachment. Cbz = O=C(OCc1ccccc1)*

How the values were obtained:
[1] = Cytotoxicity against mouse Hepa-1c1c7 cells assessed as cell survival at 5 uM after 48 hrs by MTT assay; format: cell-based; conditions: read-out: Activity
Procedure, shortened: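 MTT (0.5 mg/ml) added for 3 h at 37 °C, formazan dissolved in DMSO and read at 590 nm. Survival (%) = (A treated − A blank)/(A untreated − A blank) × 100.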

CYP1A1 [2] = target: T1, CYP1A1 (Mus musculus, UniProt P30561); experiment: Induction of Ah receptor in mouse Hepa-1c1c7 cells assessed as induction of CYP1A1 activity at 10 uM after 48 hrs by EROD assay relative to control; format: cell-based; conditions: probe ethoxyresorufin (EROD), read-out: FC
T1 sequence (P30561 whole entry): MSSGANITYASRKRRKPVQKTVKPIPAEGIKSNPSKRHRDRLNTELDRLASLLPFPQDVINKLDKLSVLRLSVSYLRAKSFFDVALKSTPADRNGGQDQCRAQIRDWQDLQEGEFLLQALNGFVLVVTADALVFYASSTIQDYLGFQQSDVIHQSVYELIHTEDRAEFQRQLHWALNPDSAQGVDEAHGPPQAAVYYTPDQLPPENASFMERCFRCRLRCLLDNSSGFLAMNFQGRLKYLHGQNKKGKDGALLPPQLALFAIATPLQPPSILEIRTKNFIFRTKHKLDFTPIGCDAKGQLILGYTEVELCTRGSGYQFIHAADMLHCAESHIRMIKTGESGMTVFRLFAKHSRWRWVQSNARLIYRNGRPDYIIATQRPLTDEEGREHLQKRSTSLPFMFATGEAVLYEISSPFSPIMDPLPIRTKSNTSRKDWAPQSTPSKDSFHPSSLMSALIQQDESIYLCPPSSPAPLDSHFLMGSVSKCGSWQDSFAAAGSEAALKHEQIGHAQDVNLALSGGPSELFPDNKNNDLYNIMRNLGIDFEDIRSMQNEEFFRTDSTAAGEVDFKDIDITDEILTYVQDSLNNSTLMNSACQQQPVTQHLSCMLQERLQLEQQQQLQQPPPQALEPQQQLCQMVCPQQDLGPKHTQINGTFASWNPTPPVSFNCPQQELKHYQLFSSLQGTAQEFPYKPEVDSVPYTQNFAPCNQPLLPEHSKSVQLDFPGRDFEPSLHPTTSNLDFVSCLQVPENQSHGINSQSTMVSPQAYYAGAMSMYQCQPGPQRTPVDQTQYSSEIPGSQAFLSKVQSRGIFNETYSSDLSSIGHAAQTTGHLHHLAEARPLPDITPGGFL
Procedure, shortened: (§1)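 Hepa1c1c7 cells at 10⁴/well grown 24 h, then given compound at one fixed concentration for 48 h. After a PBS wash, cells incubated 40 min at 37 °C with 5 µM 7-ethoxyresorufin plus 2 mM salicylamide. Resorufin fluorescence read at ex 530/em 590 nm. Fold induction = (F cells+compound − F blank)/(F control − F blank); mean ± SD, n = 3.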

Hepa-1c1c7 [3] = experiment: Induction of human NQO1 gene expression in mouse Hepa-1c1c7 cells co-transfected with pGL3-ARE at 10 to 25 uM after 24 hrs by luciferase reporter gene assay; format: functional, cell-based
Procedure, shortened: (§2)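 Hepa1c1c7 cells at about 50% confluency co-transfected with pGL3-ARE firefly luciferase (human NQO1 ARE) and pRL-CMV Renilla as transfection control. After 24 h, cells exposed to compound (10 or 25 µM). Dual luciferase read-out expressed as fold over control; mean ± SD of 3 independent transfections, t-test.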

Hepa-1c1c7 [4] = experiment: Increase of Nrf2 protein level in mouse Hepa-1c1c7 cells at 10 uM for 6 hrs Western blotting relative to control; format: functional, cell-based
Procedure, shortened: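 Hepa1c1c7 cells exposed to compound at 10 µM for 6 h, with MG132 (25 µM) as reference. Lysates made in digitonin/EDTA with protease inhibitors; 50 µg protein run on 15% SDS-PAGE, blotted to nitrocellulose and probed for Nrf2 with β-actin loading control. Bands quantified by densitometry against untreated control, 3 experiments, independent t-test.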

[5] = Transcriptional activation of Nrf2/ARE signaling pathway in mouse Hepa-1c1c7 cells assessed as increase in cellular GSH level at 10 uM after 24 hrs by Ellman's method; format: functional, cell-based
Procedure, shortened: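 Hepa1c1c7 cells at 10⁶/plate grown 24 h, then given compound at 10 µM final for 24 h. Pellets extracted with 3% sulfosalicylic acid. Total GSH measured by DTNB recycling (0.6 mM DTNB, 0.2 mM NADPH, GSH reductase) as ΔA412 over 5 min against a GSH standard curve. Values normalized to Bradford protein from a parallel plate; mean ± SEM, n = 3.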

[6] = Upregulation of TrxR protein expression in mouse Hepa-1c1c7 cells at 10 uM after 24 hrs by Western blotting relative to control; format: functional, cell-based
Procedure, shortened: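 Hepa1c1c7 cells exposed to compound at 10 µM for 24 h. Digitonin/EDTA lysates (50 µg protein) separated on 15% SDS-PAGE, blotted to nitrocellulose and probed with anti-TrxR antibody. Band intensity compared with untreated control; representative of 3 experiments.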

[7] = Induction of NQO1 activity in mouse Hepa-1c1c7 cells at 5 uM after 48 hrs relative to control
[8] = target: NAD(P)H dehydrogenase [quinone] 1 (Homo sapiens) (UniProt P15559); experiment: Induction of […] NQO1 activity in mutant mouse BPrc1 cells assessed as concentration require for 2 fold induction after 48 hrs; format: cell-based
Sequence of NAD(P)H dehydrogenase [quinone] 1 (Homo sapiens) (P15559 whole entry): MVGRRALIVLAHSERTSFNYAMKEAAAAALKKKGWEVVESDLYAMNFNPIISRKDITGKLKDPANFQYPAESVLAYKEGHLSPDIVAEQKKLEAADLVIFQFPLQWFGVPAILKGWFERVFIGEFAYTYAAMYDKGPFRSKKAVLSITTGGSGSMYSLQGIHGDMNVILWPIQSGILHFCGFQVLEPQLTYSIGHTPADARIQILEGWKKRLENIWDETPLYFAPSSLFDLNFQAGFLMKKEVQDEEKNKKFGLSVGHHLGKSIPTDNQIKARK
Procedure, shortened: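 Mutant Hepa1c1c7 line (Bp^rc1, defective Ah-receptor pathway) seeded at 10⁴ cells/well for 24 h, then exposed to compound for 48 h; final DMSO ≤0.5%. Cells lysed with 0.8% digitonin/2 mM EDTA. NQO1 read by menadione-driven MTT reduction (NADP, glucose-6-phosphate regenerating system, FAD, pH 7.4), stopped after 5 min with dicoumarol, A590. Activity taken relative to blank and control wells; CD = concentration doubling basal activity; mean ± SD of 3 determinations.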

[9] = target: T2, Aryl hydrocarbon receptor (Mus musculus, UniProt P30561); experiment: (§3) Induction of Ah receptor in mouse Hepa-1c1c7 cells assessed as induction of CYP1A1 activity at 1 uM after 48 hrs by EROD assay relative to control; format: cell-based; conditions: hepa-1c1c7, 48 h, 1 µM; procedure, shortened: as §1
T2 sequence (P30561 whole entry): T1 sequence (P30561 whole entry)

Hepa-1c1c7 [10] = experiment: Increase of Nrf2 protein level in mouse Hepa-1c1c7 cells at 10 uM for 6 hrs Western blotting relative to control
CYP1A1 [11] = target: T1, CYP1A1; experiment: as §3; format: cell-based; conditions: Hepa-1c1c7 cells, probe ethoxyresorufin (EROD), read-out: FC; procedure, shortened: as §1
[12] = Induction of NQO1 activity in mouse Hepa-1c1c7 cells at 1 uM after 48 hrs relative to control
Hepa-1c1c7 [13] = experiment: Induction of human NQO1 gene expression in mouse Hepa-1c1c7 cells co-transfected with pGL3-ARE at 25 uM after 24 hrs by luciferase reporter gene assay; format: functional, cell-based; procedure, shortened: as §2

Row | Compound | viability at 48 h, 5 µM [1] | fold induction at 48 h, 10 µM (CYP1A1 [2]) | Activity (Hepa-1c1c7 [3]) | Activity (Hepa-1c1c7 [4]) | Activity [5] | fold change (FC) [7] | other results
1 | COc1cc(OC)c2c(c1)O/C(=C\c1ccccc1O)C2=O | 102% | 1.87 | Active | Active | Active | 5.28 | Activity [6]: Active
2 | C[S+]([O-])CCCCN=C=S (configuration not stated) [SULFORAPHANE] |  |  | inactive | Active |  |  | Activity [8]: inactive; Activity [9]: 0.92
3 | CC(C)C[C@@H](C=O)NC(=O)[C@H](CC(C)C)NC(=O)[C@H](CC(C)C)NC(=O)OCc1ccccc1 (Cbz-Leu-Leu-Leu-aldehyde) |  |  |  |  |  |  | Activity (Hepa-1c1c7 [10]): Active
4 | COc1cc(OC)c2c(c1)O/C(=C\c1ccccc1OC)C2=O | 82% |  |  |  |  |  | fold induction at 48 h, 1 µM (CYP1A1 [11]): 1.56; fold change (FC) [12]: 2.21
5 | O=C1/C(=C/c2ccccc2O)Oc2cc(O)cc(O)c21 | 102% | 1.1 | Active | Active | Active | 2.92 | Activity (Hepa-1c1c7 [13]): Active
